These results are taken from paper PMC3601665 (Molecular pharmaceutics, 2012).

For data set [1], the system named is pAkt (Ser-473) in LNCaP cells. Nature of the data set: Western blot assay of Akt phosphorylation. Format: cell-based. Conditions: 2-μM drug, 100-ng/mL EGF, 30 min, serum-starved LNCaP. The method, boiled down:
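Cells were lysed in buffer with protease inhibitors, and protein was quantified by BCA. Equal protein amounts were run on 10 % SDS-PAGE and transferred to nitrocellulose. Blots were probed for phospho-Akt (Ser-473) and total Akt, followed by HRP-conjugated secondary antibodies and chemiluminescent detection.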
(A western blot detects proteins with antibodies after separation by electrophoresis.)

The test system of another data set is LNCaP cells. Nature of the data set: Cytotoxicity assay. The data set is classed as cell-based. Conditions: for selective cytotoxicity: LNCaP versus DU145 and PC3; for IC50: read-out: IC50 (Mean ± SE), LNCaP, PSMA positive, PTEN-deficient, 72 h, n=6. The method, boiled down:
(§1)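 DU145 and LNCaP were grown in RPMI-1640 and PC3 in F-12K, all with 10 % FBS. Cells were seeded at 5,000 per well. After 12 h, test compound (free or micelle-loaded) in PBS was added at 0, 0.1, 1, 5, 10, 50 or 100 μM. PBS and TCA served as negative and positive controls. After 72 h, 55-μM resazurin solution was added for 4 h at 37 °C, then resorufin fluorescence was read (ex 560/em 590 nm). IC50 was taken as the midpoint between controls on each plate.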

The next data set concerns DU145 cells. Description: Cytotoxicity assay. Format: cell-based. Conditions: read-out: IC50 (Mean ± SE); DU145, PSMA negative, 72 h, n=6. The method, boiled down: as §1
The test system of another data set is PC3 cells. Nature of the data set: Cytotoxicity assay. The data set is classed as cell-based. Conditions: read-out: IC50 (Mean ± SE); PC3, PSMA negative, 72 h, n=6. The method, boiled down: as §1
Another data set relates to cell growth. To be noted: cited from earlier work.

The term IC50 denotes the midpoint of a concentration-inhibition curve. Turning to `Cc1cc(C(C)N(CCO)c2ccccc2)c2nc(N3CCOCC3)cc(=O)n2c1` (centres unmarked) [BL05], the “phosphorylation of Akt (Ser473)” value in data set [1] is on record as “inhibited phosphorylation of Akt”. Moreover, the selective cytotoxicity entry in the data set with LNCaP cells is “selective cytotoxicity to LNCaP cells”. In addition, the IC50 with LNCaP cells stood at 4.04 ± 0.11 µM; in the data set on DU145 cells, 32.4 ± 0.67 µM; in the data set with PC3 cells, 23.4 ± 0.74 µM.
As to `CC1(C)C(=CC=C2CCCC(C=CC3=[N+](CCCCS(=O)(=O)[O-])c4ccc5ccccc5c4C3(C)C)=C2Cl)N(CCCCS(=O)(=O)[O-])c2ccc3ccccc3c21.[Na+]` [IR-820], the “concentration at which cell growth is significantly inhibited” value in the data set with cell growth is “greater than 5 μM”.
With `Cc1cc(C(C)Nc2ccccc2)c2nc(N3CCOCC3)cc(=O)n2c1` (centres unmarked) [TGX-221], in data set [1], the “phosphorylation of Akt (Ser473)” value is reported as “inhibited phosphorylation of Akt”. For the same compound, the selective cytotoxicity entry in the data set with LNCaP cells is listed as “selective cytotoxicity to LNCaP cells”. For the same compound, the values for the IC50 in the data set with LNCaP cells, with DU145 cells and in the data set on PC3 cells were 3.98 ± 0.18 µM, 35.6 ± 0.12 µM and 18.2 ± 0.85 µM, respectively.
